Test results: ChEMBL document CHEMBL4673366, “Cyclic Phosphopantothenic Acid Prodrugs for Treatment of Pantothenate Kinase-Associated Neurodegeneration” (J Med Chem, 2020)
Calls of active or inactive are those of the source. The rule behind the calls is not given here.

Legend:
[1] = Increase in free coenzyme A level in C57BL6 mouse brain at 500 mg/kg, po administered as single dose measured after 1 hr UPLC quadrupole-time-of-flight mass spectrometry (Rvb =0%); assay type: functional
Method in brief: (§1)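 C57BL6 mice, three per time point, received one oral 500 mg/kg dose of isotopically labeled prodrug, and brains were taken at 0, 1, 6 and 24 h. Brains were homogenized in water (3 mL/g), protein was precipitated with MeOH, and dried supernatant was reconstituted in 10 mM ammonium acetate (pH ~5). Analysis was UPLC-QTOF MS in positive ESI, scoring labeled CoA (+6, +4 amu) as a share of free CoA.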

[2] = Increase in free coenzyme A level in C57BL6 mouse brain at 500 mg/kg, po administered as single dose measured after 24 hrs UPLC quadrupole-time-of-flight mass spectrometry (Rvb =0%); assay type: functional; method in brief: as §1
[3] = Increase in free coenzyme A level in C57BL6 mouse brain at 500 mg/kg, po administered as single dose measured after 6 hrs UPLC quadrupole-time-of-flight mass spectrometry (Rvb =0%); assay type: functional; method in brief: as §1
[4] = Stability of compound in human plasma assessed as half life; assay type: ADME, cell-free
[5] = Effect on free coenzyme A level in C57BL6 mouse brain at 500 mg/kg, po administered as single dose measured after 6 hr UPLC quadrupole-time-of-flight mass spectrometry (Rvb =100%); assay type: functional; method in brief: as §1
[6] = Induction of Coenzyme A regeneration in human IMR-32 PANK2 knockdown cells at 50 uM for 24 hrs by HPLC analysis relative to control; assay type: functional
Method in brief: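 PANK2-knockout neuroblastoma cells were grown in MEM with 10% FBS and 1 µg/mL puromycin and seeded at 0.2×10⁶ cells/well. After 72 h, they were dosed at 50 µM in DMSO (final 0.1%) at 37 °C. Washed, frozen pellets were reconstituted in ammonium acetate (pH 5.1) with internal standard, and free CoA was measured by LC-MS/MS. Intracellular volume was taken as 2 µL/10⁶ cells; results are fold over vehicle-treated cells.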

IMR-32 [7] = assay: Increase in tubulin acetylation in human IMR-32 PANK2 knockdown cells at 50 uM for 48 hrs by Western blot analysis; assay type: functional
[8] = Effect on free coenzyme A level in C57BL6 mouse brain at 500 mg/kg, po administered as single dose measured after 24 hrs UPLC quadrupole-time-of-flight mass spectrometry (Rvb =100%); assay type: functional; method in brief: as §1
[9] = Effect on free coenzyme A level in C57BL6 mouse brain at 500 mg/kg, po administered as single dose measured after 1 hr UPLC quadrupole-time-of-flight mass spectrometry (Rvb =100%); assay type: functional; method in brief: as §1
IMR-32 [10] = assay: Increase in histone H3 acetylation in human IMR-32 PANK2 knockdown cells at 50 uM for 48 hrs by Western blot analysis; assay type: functional
IMR-32 [11] = assay: Decrease in lipid droplet content in human IMR-32 PANK2 knockdown cells at 10 uM for 48 hrs by Nile red staining based inverted microscopic analysis; assay type: functional
Method in brief: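 PANK2-knockout neuroblastoma cells were treated for 48 h, then fixed and stained with 100 ng/mL Nile Red. Cells were imaged on an inverted microscope at 60×, and lipid droplet content was quantified by plate fluorimetry. Data are mean ± sd of two biological replicates, each in duplicate; two-tailed paired Student's t-test.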

[12] = Stability of compound in human whole blood assessed as half life; assay type: ADME, tissue-based
[13] = Apparent permeability in porcine brain endothelial cells; assay type: ADME, cell-based, Sus scrofa, Endothelial cell; conditions: pig
[14] = Stability of compound in human hepatocytes assessed as half life; assay type: ADME, cell-based, Hepatocyte

half-life [4] | SMILES | Activity [1] | Activity [2] | Activity [3] | fold change (FC) [6] | also measured
< 9.6 min | COC(=O)CCNC(=O)[C@@H]1O[P@@](=O)(OCOC(=O)c2cncs2)OCC1(C)C (relative stereo) | – | – | – | – | –
< 9.6 min | COC(=O)CCNC(=O)[C@@H]1O[P@](=O)(OCOC(=O)c2cncs2)OCC1(C)C (relative stereo) | – | – | – | – | –

Second part, the compound before the results:

SMILES | half-life [4] | Activity [1] | Activity [2] | Activity [3] | fold change (FC) [6] | also measured
CO[13C](=O)[13CH2][13CH2][15NH]C(=O)[C@@H]1OP(=O)(OCOC(=O)C(C)(C)C)OCC1(C)C (some centres undefined) | – | 0% | 12.9% | 2.7% | – | –
COC(=O)CCNC(=O)[C@@H]1OP(=O)(OCOC(=O)C(C)(C)C)OCC1(C)C (mixture of isomers) | – | – | – | – | 180 | Activity [5]: 92%; Activity (IMR-32 [7]): Active; Activity [8]: 85%; Activity [9]: 100%; Activity (IMR-32 [10]): Active; inhibition (IMR-32 [11]): Active
CO[13C](=O)[13CH2][13CH2][15NH]C(=O)[C@@H]1OP(=[18O])(OCOC(=O)C(C)(C)C)OCC1(C)C (some centres undefined) | – | 0% | 2.1% | 5.3% | – | –
COC(=O)CCNC(=O)[C@@H]1O[P@@](=O)(OCOC(=O)c2cc(C(C)(C)C)n[nH]2)OCC1(C)C | – | – | – | – | 101 | half-life [12]: > 60 min; Papp [13]: 5.3 ×10⁻⁶ cm/s; half-life [14]: 30 min
